Measurements taken from PubChem BioAssay.
Active and inactive are the calls of the source.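 Rule for the calls, unless noted: active = Her2 level under about 52% in both replicate screens, with viability over 70% of control (limit read from the data); inconclusive = Her2 under the limit in one screen only, or viability under 70%; inactive = Her2 level above the set limit.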

Legend:
[1] = Her2 expression decrease, cell viability multiplex – SKBR3 breast tumor cells, AlphaScreen, ATP viability, primary screen (AID 461); conditions: SKBR3 Her2 protein level, 18-24 h, measured here: SKBR3 viability, ATP luminescence, at 10 µM;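 for Her2 level: lower value means less Her2 protein in the cells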;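 for viability: percent of carrier control wells set as 100% viability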
[2] = molecular target: Receptor tyrosine-protein kinase erbB-2 (Homo sapiens) (UniProt P04626); assay: as above; conditions: 18-24 h, at 10 µM, stronger effect = lower value
Sequence of Receptor tyrosine-protein kinase erbB-2 (Homo sapiens) (P04626 whole entry, looked up): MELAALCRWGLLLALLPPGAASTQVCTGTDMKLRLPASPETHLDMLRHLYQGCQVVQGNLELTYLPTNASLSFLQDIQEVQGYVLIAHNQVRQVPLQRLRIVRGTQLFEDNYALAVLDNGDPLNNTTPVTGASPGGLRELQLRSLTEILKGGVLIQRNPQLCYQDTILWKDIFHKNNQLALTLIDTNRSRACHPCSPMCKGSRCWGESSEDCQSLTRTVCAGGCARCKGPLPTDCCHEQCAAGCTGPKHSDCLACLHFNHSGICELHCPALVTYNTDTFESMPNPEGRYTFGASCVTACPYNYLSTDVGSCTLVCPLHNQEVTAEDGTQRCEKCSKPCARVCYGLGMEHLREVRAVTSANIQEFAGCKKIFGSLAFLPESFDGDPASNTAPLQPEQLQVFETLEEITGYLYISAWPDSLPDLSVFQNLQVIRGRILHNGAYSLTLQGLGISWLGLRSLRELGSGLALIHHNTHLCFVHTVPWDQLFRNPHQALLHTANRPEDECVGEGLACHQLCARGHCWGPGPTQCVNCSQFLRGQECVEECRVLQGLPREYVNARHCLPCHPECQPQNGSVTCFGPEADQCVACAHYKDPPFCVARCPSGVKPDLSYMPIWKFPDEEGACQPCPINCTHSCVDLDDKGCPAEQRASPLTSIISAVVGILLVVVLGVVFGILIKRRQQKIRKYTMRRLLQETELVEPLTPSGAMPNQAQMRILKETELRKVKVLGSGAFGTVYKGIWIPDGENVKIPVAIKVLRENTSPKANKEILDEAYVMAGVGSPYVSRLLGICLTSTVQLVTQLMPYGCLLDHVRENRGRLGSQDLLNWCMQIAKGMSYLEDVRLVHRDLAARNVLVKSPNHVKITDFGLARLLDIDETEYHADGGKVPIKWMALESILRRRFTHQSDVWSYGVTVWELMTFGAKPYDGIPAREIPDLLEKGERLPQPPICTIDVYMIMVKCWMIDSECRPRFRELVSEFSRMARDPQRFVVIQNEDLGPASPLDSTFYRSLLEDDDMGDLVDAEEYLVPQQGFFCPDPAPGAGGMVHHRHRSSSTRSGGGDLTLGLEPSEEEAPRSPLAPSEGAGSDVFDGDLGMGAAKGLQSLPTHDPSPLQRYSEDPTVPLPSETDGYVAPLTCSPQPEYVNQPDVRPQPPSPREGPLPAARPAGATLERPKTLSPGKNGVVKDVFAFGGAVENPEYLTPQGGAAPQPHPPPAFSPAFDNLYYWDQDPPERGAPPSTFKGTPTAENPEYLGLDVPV

[3] = reduced viability of SK-BR-3 breast cancer cells – cell-based, 24 h, human, pilot screen (AID 572;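 active = viability at or below 10% of carrier control in both of two separate runs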;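 note: compound exposure lasted between 18 and 24 h rather than exactly 24 h; 100% = carrier-treated control wells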); conditions: SK-BR-3 viability, CellTiter-Glo luminescence, at 10 µM, stronger effect = lower value
[4] = HUVEC growth inhibition – cell-based, human, primary screen (AID 575;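 active = viability at or below 30% in both replicate assays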;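 note: 100% = median of untreated cell wells with 0.1% DMSO on each plate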); conditions: HUVEC proliferation, CellTiter-Glo luminescence, 72 h; at 10 µM; stronger effect = lower value
How it was run: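 Test system: primary human umbilical vein endothelial cells. Quantity: 1250 cells/well. Compound: single 10 µM dose, 0.1% DMSO, from 5x medium stock. Timing: 72 h treatment at 37 °C. Detection: ATP-based CellTiter-Glo luminescent read. Benchmarks: vehicle and MePR control wells. Format: 384-well plates coated with collagen.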

[5] = H69AR cell proliferation blockers – human, duplicate replicates, primary screen (AID 580;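 active = viability at or under a set limit in both replicates, limit being median viability minus 3 SD, cut at about 48% in these data, passing the limit was not always enough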;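 note: 100% = mean luminescence of untreated wells and 0% = no signal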); conditions: H69AR lung tumor cells viability, ATP luminescence, 72 h; at 10 µM; stronger effect = lower value
[6] = MRP1 drug-resistance reversers in H69AR cells – cell-based, doxorubicin co-treatment, pilot screen (AID 601;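 active = viability loss from added drug above about 55%, and viability with drug at most 40%, in both replicates, limit read from the data, passing the limit was not always enough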); conditions: CellTiter-Glo, 72 h, at 10 µM; for differential viability (reversal): stronger effect = higher value
[7] = yeast transport mutant growth inhibition pilot in 384-well plates, post-Golgi transport modulator project (AID 636; in the data active = inhibition above about 31%); conditions: absorbance 615 nm, about 18 h, stronger effect = higher value
[8] = growth suppression of yeast trafficking mutant, preliminary HTS, modulators of trafficking downstream of Golgi apparatus project, 1536-format plate, OD 615 nm (AID 637; in the data active = inhibition above about 30%); conditions: yeast transport mutant growth, absorbance 615 nm, 18 h; stronger effect = higher value
[9] = H69AR cells + 2 uM doxorubicin, measured here: viability with 2 uM doxorubicin, stronger effect = lower value
[10] = H69AR cells, compound alone cytotoxicity

SMILES	viability [1]	Her2 level [2]	viability [3]	viability [4]	viability [5]	differential viability (reversal) ([6]; H69AR cells + 2 uM doxorubicin)	viability [6, 9]	viability [6, 10]	inhibition [7]	inhibition [8]
Cc1cc(C(=O)Nc2sc3c(c2C#N)CCCCC3)cs1	91.5%	92.5% (inactive)	91.5% (inactive)	76.6% (inactive)	77.1% (inactive)	-4.53% (inactive)	81.7%	77.1%	-3.47% (inactive)	-4.1% (inactive)
CCOC(=O)CSC1=C(C#N)C(c2ccc(Cl)cc2)C(C(=O)OC)C(=O)N1 (stereo not given)	104%	143% (inactive)	104% (inactive)	85.4% (inactive)	88.5% (inactive)	0.1% (inactive)	88.4%	88.5%	-4.74% (inactive)	4.83% (inactive)
COc1cccc(OC)c1C(=O)N1CCOCC1	100%	87.5% (inactive)	100% (inactive)	92.1% (inactive)	100% (inactive)	15% (inactive)	85.1%	100%	-1.84% (inactive)	-0.81% (inactive)
CCn1c(C(=O)N2CCCC(C(=O)O)C2)cc2sccc21 (stereo not given)	103%	98.5% (inactive)	103% (inactive)	101% (inactive)	93.8% (inactive)	6.41% (inactive)	87.4%	93.8%	0.53% (inactive)	-1.15% (inactive)
COc1ccccc1-n1c(SCC(=O)Nc2ccc3c(c2)OCO3)nc2c(c1=O)SCC2	82.5%	112% (inactive)	82.5% (inactive)	85% (inactive)	87.4% (inactive)	0.71% (inactive)	86.7%	87.4%	-0.55% (inactive)	23.5% (inactive)
CCn1c(CSc2ncccn2)nnc1SCC(=O)N1c2ccccc2CC1C (stereo not given)	96%	87.5% (inactive)	96% (inactive)	87.5% (inactive)	96.3% (inactive)	11.9% (inactive)	84.3%	96.3%	-5.73% (inactive)	5.41% (inactive)
O=C(NCCc1ccccc1)C1CCCN(S(=O)(=O)c2cccs2)C1 (stereo not given)	89%	91% (inactive)	89% (inactive)	112% (inactive)	93.8% (inactive)	7.11% (inactive)	86.7%	93.8%	1.79% (inactive)	-0.33% (inactive)
